# Data from ChEMBL document CHEMBL5316332 (J Med Chem, 2023).
# The source made the active and inactive calls. The rule behind the calls is not given here.
# Assays:
# [1] = molecular target: Activin receptor type-1-like (Homo sapiens, UniProt P37023); assay: Inhibition of ACVRL1 (unknown origin) by LanthaScreen TR-FRET assay
# Method in brief: (§1)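 Outsourced SelectScreen profiling using a LanthaScreen TR-FRET binding format, in which a tight-binding tracer is displaced from the kinase.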
# [2] = molecular target: Bone morphogenetic protein receptor type-1A (Homo sapiens, UniProt P36894); assay: Inhibition of BMPR1A (unknown origin) by LanthaScreen TR-FRET assay; method in brief: as §1
# Chain of Bone morphogenetic protein receptor type-1A (P36894 whole entry): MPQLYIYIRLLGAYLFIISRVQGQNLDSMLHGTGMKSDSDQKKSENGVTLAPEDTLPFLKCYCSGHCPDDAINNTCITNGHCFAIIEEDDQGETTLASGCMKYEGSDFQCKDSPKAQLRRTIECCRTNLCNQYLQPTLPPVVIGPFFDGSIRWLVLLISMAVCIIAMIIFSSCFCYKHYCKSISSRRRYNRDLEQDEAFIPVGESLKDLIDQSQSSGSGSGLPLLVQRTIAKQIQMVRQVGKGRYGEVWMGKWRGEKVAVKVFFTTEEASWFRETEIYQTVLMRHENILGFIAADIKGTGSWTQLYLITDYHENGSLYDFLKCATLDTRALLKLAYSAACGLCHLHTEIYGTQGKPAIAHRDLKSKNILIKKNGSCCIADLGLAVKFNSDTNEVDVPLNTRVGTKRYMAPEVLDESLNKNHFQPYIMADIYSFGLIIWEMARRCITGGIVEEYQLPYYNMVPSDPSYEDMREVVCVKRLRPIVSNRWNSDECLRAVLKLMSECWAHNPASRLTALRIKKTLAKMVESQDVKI
# TGF-beta receptor type-1 = molecular target: T1, TGF-beta receptor type-1 (Homo sapiens, UniProt P36897); assay: (§2) Inhibition of TGFBR1 (unknown origin) by LanthaScreen TR-FRET assay; method in brief: as §1
# T1 sequence (P36897 whole entry): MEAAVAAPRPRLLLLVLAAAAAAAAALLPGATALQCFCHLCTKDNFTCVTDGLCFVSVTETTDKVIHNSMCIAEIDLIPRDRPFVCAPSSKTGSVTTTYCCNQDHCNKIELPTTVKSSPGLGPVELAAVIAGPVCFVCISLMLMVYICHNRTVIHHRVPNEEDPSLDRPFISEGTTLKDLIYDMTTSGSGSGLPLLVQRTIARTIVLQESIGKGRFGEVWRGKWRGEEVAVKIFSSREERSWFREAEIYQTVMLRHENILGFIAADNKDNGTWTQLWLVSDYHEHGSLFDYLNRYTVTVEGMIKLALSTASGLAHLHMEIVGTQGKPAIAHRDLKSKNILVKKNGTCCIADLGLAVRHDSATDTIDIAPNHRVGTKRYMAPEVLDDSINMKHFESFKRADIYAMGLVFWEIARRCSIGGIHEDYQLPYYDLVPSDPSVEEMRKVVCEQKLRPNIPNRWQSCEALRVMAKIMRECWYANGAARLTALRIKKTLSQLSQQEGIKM
# [3] = Inhibition of BMP signalling pathway in BMP2-stimulated human HEK293T cells expressing BRE and luciferase reporter assessed as inhibition of luciferase transactivation by measuring BRE-reporter activity preincubated for 30 mins followed by BMP2 stimulation and measured after 6 hrs by Bright-GLO mediated luciferase assay; type: cell-based; details: HEK-293T
# Method in brief: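 293T cells stably carrying a BMP-responsive-element luciferase reporter, 2 × 10^4 per well, attached overnight in phenol-red-free DMEM with 2 mM glycine and 2% heat-inactivated FBS. Pretreated 30 min with inhibitor, then 5 ng/mL BMP2 for 6 h. Bright-Glo luminescence read; IC50 by nonlinear regression.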
# HEK293T [4] = assay: Inhibition of BMP signalling pathway in BMP2-stimulated human HEK293T cells assessed as decrease in SMAD1 phosphorylation at 25 uM preincubated for 30 mins followed by BMP2 stimulation and measured after 15 mins by Western blot analysis; type: cell-based; details: time 45.0 min
# Method in brief: (§3)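 HEK293T cells, 3 × 10^5 per well, starved overnight in DMEM with 2 mM glycine and 2% heat-inactivated FBS. Pretreated 30 min with inhibitor, then 5 ng/mL BMP2 for 15 min. Lysed in M-PER with protease inhibitors. Western blot for pSMAD1/5, SMAD1, SMAD5 and GAPDH, quantified by densitometry.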
# HEK293T [5] = assay: Inhibition of BMP signalling pathway in BMP2-stimulated human HEK293T cells assessed as decrease in SMAD5 phosphorylation at 25 uM preincubated for 30 mins followed by BMP2 stimulation and measured after 15 mins by Western blot analysis; type: cell-based; details: time 45.0 min; method in brief: as §3
# HUVEC [6] = assay: Inhibition of BMP signalling pathway in BMP9-stimulated human HUVEC cells assessed as decrease in SMAD1 phosphorylation at 25 uM preincubated for 30 mins followed by BMP2 stimulation and measured after 15 mins by Western blot analysis; type: cell-based; details: time 45.0 min
# Method in brief: (§4)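 HUVECs, about 3 × 10^5 per well, starved overnight in Kaighn's F-12 with 0.5% FBS and 30 μg/mL endothelial cell growth supplement. Pretreated 30 min with inhibitor, then stimulated with 0.5 ng/mL BMP9. Lysed in M-PER with protease and phosphatase inhibitors. Western blot for pSMAD1/5, SMAD1 and SMAD5, quantified by densitometry.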
# HUVEC [7] = assay: Inhibition of BMP signalling pathway in BMP9-stimulated human HUVEC cells assessed as decrease in SMAD5 phosphorylation at 25 uM preincubated for 30 mins followed by BMP2 stimulation and measured after 15 mins by Western blot analysis; type: cell-based; details: time 45.0 min; method in brief: as §4
# [8] = molecular target: T2, Bone morphogenetic protein receptor type-2 (Homo sapiens) (UniProt Q13873); assay: Binding affinity to recombinant C-terminal 6His-tagged human BMPR2 (188 to 517 residues) expressed in Escherichia coli Rosetta assessed as change in melting temperature at 50 uM by SYPRO Orange dye based thermal shift assay
# T2 sequence (whole entry): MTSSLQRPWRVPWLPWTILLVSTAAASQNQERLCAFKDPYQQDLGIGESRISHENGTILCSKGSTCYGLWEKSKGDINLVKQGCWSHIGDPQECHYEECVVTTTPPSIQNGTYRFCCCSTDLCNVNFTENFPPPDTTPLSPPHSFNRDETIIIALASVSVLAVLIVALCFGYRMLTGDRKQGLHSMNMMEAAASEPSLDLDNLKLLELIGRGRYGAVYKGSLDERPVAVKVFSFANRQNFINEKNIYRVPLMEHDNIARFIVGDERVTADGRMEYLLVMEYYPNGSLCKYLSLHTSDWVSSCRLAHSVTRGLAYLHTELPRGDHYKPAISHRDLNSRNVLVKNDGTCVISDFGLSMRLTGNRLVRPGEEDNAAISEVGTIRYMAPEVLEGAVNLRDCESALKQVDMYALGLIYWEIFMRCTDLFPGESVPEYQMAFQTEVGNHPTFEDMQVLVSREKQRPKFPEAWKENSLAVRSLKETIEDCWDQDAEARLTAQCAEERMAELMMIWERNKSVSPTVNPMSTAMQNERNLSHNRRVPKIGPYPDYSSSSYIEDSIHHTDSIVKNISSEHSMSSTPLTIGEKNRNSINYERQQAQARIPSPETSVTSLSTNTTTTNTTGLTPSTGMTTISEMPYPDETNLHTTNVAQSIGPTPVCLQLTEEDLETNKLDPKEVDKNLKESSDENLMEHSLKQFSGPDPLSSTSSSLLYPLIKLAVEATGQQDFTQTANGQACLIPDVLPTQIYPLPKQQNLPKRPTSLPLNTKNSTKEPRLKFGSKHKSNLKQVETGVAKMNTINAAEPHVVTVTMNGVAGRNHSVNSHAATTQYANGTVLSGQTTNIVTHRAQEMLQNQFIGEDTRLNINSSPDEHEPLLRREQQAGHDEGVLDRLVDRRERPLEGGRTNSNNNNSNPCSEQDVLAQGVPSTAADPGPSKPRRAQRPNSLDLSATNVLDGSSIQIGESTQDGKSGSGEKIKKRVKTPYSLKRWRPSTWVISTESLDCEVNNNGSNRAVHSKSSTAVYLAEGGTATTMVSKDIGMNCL
# Method in brief: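 BMPR2 kinase domain-His (purified by IMAC, anion exchange and size exclusion) at 1 μg per 10 μL reaction in 50 mM Tris–HCl pH 7.5, 150 mM NaCl with SYPRO Orange 5×. Compound at 50 μM. Scanned 20 to 95 °C with fluorescence read every 10 s. Tm from the melt curve; averages of three technical replicates.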
# [9] = molecular target: T3, TGF-beta receptor type-1 (Homo sapiens) (UniProt P36897); assay: as §2; method in brief: as §1
# T3 sequence (whole entry): T1 sequence (P36897 whole entry)
# Chain of Activin receptor type-1-like (P37023 whole entry): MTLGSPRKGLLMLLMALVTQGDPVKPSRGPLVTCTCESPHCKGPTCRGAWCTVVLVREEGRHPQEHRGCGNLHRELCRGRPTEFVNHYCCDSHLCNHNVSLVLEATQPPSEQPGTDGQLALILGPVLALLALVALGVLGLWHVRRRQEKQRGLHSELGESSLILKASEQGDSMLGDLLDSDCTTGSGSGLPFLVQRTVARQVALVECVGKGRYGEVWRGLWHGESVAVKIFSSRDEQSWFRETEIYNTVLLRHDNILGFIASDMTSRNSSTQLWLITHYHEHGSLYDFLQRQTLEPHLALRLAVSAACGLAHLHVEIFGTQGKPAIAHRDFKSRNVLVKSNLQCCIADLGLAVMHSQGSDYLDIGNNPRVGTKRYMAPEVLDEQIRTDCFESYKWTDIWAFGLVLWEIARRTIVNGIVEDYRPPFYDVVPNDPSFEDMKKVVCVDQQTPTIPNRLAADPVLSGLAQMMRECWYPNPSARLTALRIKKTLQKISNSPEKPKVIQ
IC50 [1],IC50 [2],IC50 (TGF-beta receptor type-1),IC50 [3],ΔTm [8],inhibition [2],inhibition [9],Compound,inhibition (HEK293T [4]),inhibition (HEK293T [5]),inhibition (HUVEC [6]),inhibition (HUVEC [7])
131 nM,> 1000 nM,> 1000 nM,6.19 µM,,,,NC(=O)c1cccc(CNC(=O)c2ccc3nc(-c4ccc5cnccc5c4)n(C4CCCC4)c3c2)c1,Active,Active,Active,Active
267 nM,> 1000 nM,> 1000 nM,24.1 µM,15.7 °C,,,CNC(=O)[C@@H]1CC[C@@H](n2c(-c3ccc4cnccc4c3)nc3ccc(C(=O)NCc4cccc(C(N)=O)c4)cc32)C1,,,,
,,,6.92 µM,,inactive,inactive,COc1cnc(Nc2cccc(S(N)(=O)=O)c2)nc1N1CCN(c2ccccc2)C(=O)C1,Active,Active,Active,Active
,,,4.87 µM,13.9 °C,inactive,inactive,CNC(=O)CCc1ccc(C(=O)NCc2cccc(N3CCN(c4nc(Nc5cccc(S(N)(=O)=O)c5)ncc4OC)CC3)c2)cc1,,,,
